According to ChEMBL document CHEMBL4261504, “Identification of steroid-like natural products as antiplasmodial agents by 2D and 3D similarity-based virtual screening” (Medchemcomm, 2017):

How the values were obtained:
Plasmodium falciparum = assay: Antimalarial activity against Plasmodium falciparum NF54 infected in human erythrocytes assessed as reduction in [3H]hypoxanthine incorporation preincubated for 48 hrs followed by [3H]hypoxanthine addition measured after 24 hrs by liquid scintillation counting; assay type: functional, organism-based
Method in brief: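 Chloroquine-sensitive P. falciparum NF54 was tested in a modified [3H]hypoxanthine incorporation assay. Test compounds were run up to 20 μM, and fusidic acid was tested above that. Chloroquine, artesunate and fusidic acid served as positive controls. Compound purity was ≥95%. IC50 is the mean of at least 2 independent experiments.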

CHO = assay: Cytotoxicity against CHO cells by MTT assay; assay type: cell-based; conditions: Cricetulus griseus
Method in brief: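 Mammalian Chinese hamster ovary (CHO) cell line, with emetine as the positive control. Test samples were of ≥95% purity. Cytotoxicity is reported as IC50.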

[1] = Selectivity index, ratio of IC50 for CHO cells to IC50 for Plasmodium falciparum NF54 infected in human erythrocytes; assay type: toxicity, cell-based; conditions: Chinese hamster, read-out: Ratio IC50
Method in brief: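 SI was calculated as the IC50 against Chinese hamster ovary (CHO) cells divided by the IC50 against P. falciparum NF54. The NF54 value came from the [3H]hypoxanthine incorporation assay. Emetine was the positive control for CHO cytotoxicity.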

| Compound | IC50 (Plasmodium falciparum) [µM] | IC50 (CHO) [µM] | selectivity ratio [1] |
| --- | --- | --- | --- |
| CC(=O)[C@@]12O[C@@H]1C[C@H]1[C@H]3CC=C4[C@@H](CC[C@@H](O)C4(C)C)[C@]3(C)C(=O)C[C@@]12C | > 20 |  |  |
| COC(=O)CC[C@@H](C)[C@H]1CC[C@@H]2[C@H]3[C@H](OC(C)=O)C[C@H]4C[C@H](OC(C)=O)CC[C@]4(C)[C@H]3C[C@H](OC(C)=O)[C@@]21C | 3.45 | 141 | 40.9 |
| CC(=O)O[C@H]1CC[C@@]2(C)C(=CC[C@@H]3[C@H]4CCC[C@@]4(C)CC[C@H]32)C1 | > 20 |  |  |
| CC(=O)O[C@H]1CC[C@]2(C)[C@H]3CC[C@@]4(C)[C@H](CC[C@@H]4[C@H](C)CCCC(C)C)[C@@H]3C[C@@H](O)[C@]2(O)C1 | > 20 |  |  |
| CC(=O)O[C@H]1CC[C@@H]2[C@H]3CC[C@@]4(O)[C@H](CCC[C@@H]4O)[C@H]3CC[C@]12C | > 20 |  |  |
| CC(C)CCC[C@@H](C)[C@H]1CC[C@@H]2[C@@H]3C[C@H](O)[C@]4(O)C(=O)CCC[C@]4(C)[C@H]3CC[C@@]21C | > 20 |  |  |
| CC[C@H]1CC[C@@]2(C)[C@H]3C[C@H]4O[C@@]45[C@@H](CC[C@@H](O)C5(C)C)[C@@H]3C(=O)C[C@@]12C | > 20 |  |  |
| CC(=O)O[C@H]1C[C@@H](O)[C@]2(O)CC[C@@H]3[C@H]4CC[C@H]([C@H](C)CCCC(C)C)[C@@]4(C)CC[C@@H]3[C@@]2(C)C1 | 13.1 |  |  |
| CC(=O)OC[C@@]12C(=O)C[C@@]3(C)[C@H](C(C)=O)CC[C@@]3(C)[C@@H]1C[C@H]1O[C@@]13[C@H]2CC[C@@H](OC(C)=O)C3(C)C | > 20 |  |  |
| COc1ccc2c(c1)CC[C@@H]1[C@@H]2CC[C@]2(C)C3(CC[C@@]12C=O)SCCS3 | > 20 |  |  |
| CC(=O)O[C@H]1C[C@@H]2[C@H]3CC[C@H]([C@H](C)CCCC(C)C)[C@@]3(C)CC[C@@H]2[C@@]2(C)CCC[C@@H](O)[C@]12O | > 20 |  |  |
| CC(=O)O[C@@H]1CC[C@]2(C)[C@H]3CC[C@@]4(C)[C@@H]([C@@H](C)CCCC(C)C)CC[C@H]4[C@@H]3CC[C@@]2(O)[C@@H]1O | > 20 |  |  |
| CC(=O)O[C@H]1C(=O)C[C@@H]2C(=CC[C@H]3[C@@]2(C)C(=O)C[C@]2(C)C(C(C)=O)=CC[C@@]32C)C1(C)C | 19.8 |  |  |
| C[C@@H]1CC[C@@]2(OC1)O[C@H]1C[C@H]3[C@@H]4CC[C@H]5C[C@@H](O)CC[C@]5(C)C4=CC(=O)[C@]3(C)[C@H]1[C@@H]2C | > 20 |  |  |
| CC(=O)O[C@H]1CC[C@@H]2[C@@H]3C[C@H](OC(C)=O)[C@@]45O[C@@H]4CCC[C@]5(C)[C@H]3CC[C@]12C | > 20 |  |  |
| CC(=O)O[C@@H]1C[C@@]2(C)[C@@H]3CC=C4[C@@H](CC(=O)C4(C)C)[C@]3(C)C(=O)C[C@]2(C)[C@H]1C(C)=O | > 20 |  |  |
| CC(=O)O[C@H]1CC[C@@H]2[C@H]3C[C@@H](O)[C@@]4(O)CCCC[C@H]4[C@@H]3CC[C@]12C | > 20 |  |  |
| COc1ccc2c(c1)CC[C@@H]1[C@H]3[C@H](OCc4ccccc4)CC4(OCCO4)[C@H]3CC[C@@H]21 | 7 |  |  |
| COc1ccc2c(c1)CC[C@H]1[C@@H]2CC[C@@]2(C)[C@]13C=C[C@@]2(C(C)=O)[C@@H](S(=O)(=O)c1ccccc1)C3 | > 20 |  |  |
| CC(=O)OC(C)(C)/C=C/C(=O)[C@](C)(O)[C@H]1[C@@H](O)C[C@@]2(C)[C@@H]3CC=C4[C@@H](CC[C@H](O)C4(C)C)[C@]3(CO)C(=O)C[C@]12C | 1.76 | 8.51 | 4.83 |
| CC1(C)CCC[C@H]2[C@]3(C)CC[C@]4(C)CCC[C@H]4[C@H]3C[C@@H](O)[C@@]21O | 15.8 |  |  |
| CC(=O)O[C@@H]1C[C@H]2[C@@](C)(C(=O)C[C@]3(C)[C@@H](C(C)=O)CC[C@@]23C)[C@@H]2CCC(=O)C(C)(C)[C@@]12O | > 20 |  |  |
| CC(=O)OC(C)(C)/C=C/C(=O)[C@](C)(O)[C@H]1[C@H](O)C[C@@]2(C)[C@@H]3CC=C4[C@@H](C[C@H](O)C(=O)C4(C)C)[C@]3(C)C(=O)C[C@]12C | 1.39 | 1.99 | 1.43 |
| C[C@H]1[C@H](OC(=O)CCC(=O)O)O[C@@H]2O[C@@]3(C)CC[C@H]4[C@H](C)CC[C@@H]1[C@@]24OO3 [ARTESUNATE] | 0.004 |  |  |
| C[C@H](CCC(=O)O)[C@H]1CC[C@H]2[C@@H]3[C@H](O)C[C@@H]4C[C@H](O)CC[C@]4(C)[C@H]3C[C@H](O)[C@]12C [CHOLIC ACID] | > 20 |  |  |
| CC(=O)OC(C)(C)/C=C/C(=O)[C@](C)(O)[C@H]1[C@H](O)C[C@@]2(C)[C@@H]3CC=C4[C@@H](C[C@H](O)C(=O)C4(C)C)[C@]3(CO)C(=O)C[C@]12C [CUCURBITACIN A] | 2.92 | 55.2 | 18.9 |
| C[C@@H]1CC[C@@]2(OC1)O[C@H]1C[C@H]3[C@@H]4CC=C5C[C@@H](O)CC[C@]5(C)[C@H]4CC[C@]3(C)[C@H]1[C@@H]2C [DISOGENIN] | > 20 |  |  |
| CC(=O)O[C@H]1C[C@@]2(C)[C@@H](C[C@@H](O)[C@H]3[C@@]4(C)CC[C@@H](O)[C@@H](C)[C@@H]4CC[C@@]32C)/C1=C(\CCC=C(C)C)C(=O)O [FUSIDIC ACID] |  | 194 |  |
